Laboratory results reported in the RNAGym collection of RNA variant scans (doi:10.1126/science.aae0568).
Fewer inactive variants are shown than the library holds.

B1: tRNA (parent)
chain: GUUCCGUUGGCGUAAUGGUAACGCGUCUCCCUCCUAAGGAGAAGACUGCGGGUUCGAGUCCCGUACGGAACG

Variants of: B1
Test: yeast fitness relative to wild type (ratio to wild type); higher = fitter; tRNA-Arg(CCU), competitive growth, 37 C, YPD
In short: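 A pool of Saccharomyces cerevisiae strains, each with a tRNA-Arg(CCU) gene variant at the native genomic locus, was competed in YPD at 37°C for 24 hours across six parallel replicates. The variants had been chemically synthesised at a 3% per-site mutation rate over 69 sites, and gene amplicons before and after competition were read by 100-nucleotide paired-end sequencing. Darwinian fitness relative to wild type rested on changes in genotype frequencies. Genotypes required ≥ 100 starting reads, and estimates < 0.5 were set to 0.5.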

| Variant | yeast fitness |
| --- | --- |
| U2G C4G A21C A69C | ≤ 0.5 |
| U2G A15C G50A | ≤ 0.5 |
| U2G C5A U19A C30G A43C | ≤ 0.5 |
| U2G A36U C62G G63A | ≤ 0.5 |
| U2C U26G A65G | 0.712 |
| U2G A57C | 0.533 |
| U2G A40U C49A G58C G63C | ≤ 0.5 |
| U2G A14G C29G A37U | ≤ 0.5 |
| U2G C31U U47G | ≤ 0.5 |
| U2C U13C C22G U26A | ≤ 0.5 |
| U2C U8C A21U C29U G39A G51C C60U C66G | ≤ 0.5 |
| U2G C33U G58C | 0.566 |
| U2G A36G A40U A43U C66A | ≤ 0.5 |
| U2G A15U U35G U53G | ≤ 0.5 |
| U2G C34G G67U | ≤ 0.5 |
| U2G A15C A37G A43U | ≤ 0.5 |
| U2C U8C G44A U53C A70U | ≤ 0.5 |
| U2C U19A C30U G38C | 0.54 |
| U2G A42C U47A G63C | 0.55 |
| U2G A43U U47C | 0.731 |
| U2G A20G C22A A40C C46G G48A C49U | ≤ 0.5 |
| U2G C11U C55G | ≤ 0.5 |
| U2C U19C G50A | 0.593 |
| U2G C4U C55U | 0.679 |

| Variant | yeast fitness |
| --- | --- |
| U2G A15G G17A G52C A65G | 0.558 |
| U2G A15C A36C A69U A70G | ≤ 0.5 |
| U2C U16G A70G | 1.06 |
| U2G C4G A21C | 0.725 |
| U2G C4U G6C C22G G25C U32A G52A U59C C61A C62U | ≤ 0.5 |
| U2G C22U C62U | 0.616 |
| U2G A45G A65C | ≤ 0.5 |
| U2G C30A C46G | 0.666 |
| U2G A70C | 0.836 |
| U2C U26C G48A | 0.663 |
| U2G C4A C22U U28G A42U | ≤ 0.5 |
| U2G A15C C24U C55U A65G | ≤ 0.5 |
| U2G C5A A70C | ≤ 0.5 |
| U2G C31A A69C | 0.557 |
| U2G A14C C33A C46G | ≤ 0.5 |
| U2C U8C C34A A42C C49A | ≤ 0.5 |
| U2G A36G | 0.953 |
| U2G A14G C22U C24G A69C | ≤ 0.5 |
| U2G C27U C46U G63A | 0.811 |
| U2C U19C A37G C49A A69C | ≤ 0.5 |
| U2G C27G C33U C49U | ≤ 0.5 |
| U2C U28C C55A | ≤ 0.5 |
| U2G C11G G12A A20U C31G G68C | ≤ 0.5 |
| U2G C60G | 0.592 |

| Variant | yeast fitness |
| --- | --- |
| U2C U32G C34U A57G | ≤ 0.5 |
| U2G C5A U19A C30G A43C A69C | 0.537 |
| U2G A14G | 0.713 |
| U2C U32C | 0.973 |
| U2G C49U G52A G68C | ≤ 0.5 |
| U2G A14C A69C | ≤ 0.5 |
| U2C U28A G44U | ≤ 0.5 |
| U2G C30A A36G G39C A57G | 0.709 |
| U2C U28A G56A | ≤ 0.5 |
| U2G C29U C55U | 0.527 |
| U2G C31U | 1.03 |
| U2G C31G | 1.02 |
| U2G C31A | 0.788 |
| U2G A15C C24U | 0.591 |
| U2G A21G A69C | 0.501 |
| U2C U16G G56C | ≤ 0.5 |
| U2C U32A A65C | ≤ 0.5 |
| U2C U13C G41A | 0.602 |
| U2C U47C A70U | 0.808 |
| U2C U19C A45C C55U | ≤ 0.5 |
| U2G C4U U8C | 0.732 |
| U2G A40U C55U | ≤ 0.5 |
| U2C U35A U47A C49U C55U C66U | ≤ 0.5 |
| U2C U19C A69C | 0.708 |

| Variant | yeast fitness |
| --- | --- |
| U2G C11U | 0.824 |
| U2G C4G C31A A37C A57G G67C A69U | ≤ 0.5 |
| U2G A36U G68C | 0.605 |
| U2G C5U C31G | 0.583 |
| U2G A57C C62A A65C | ≤ 0.5 |
| U2G C49A A57C | ≤ 0.5 |
| U2G A45C C61U | 0.615 |
| U2C U13G G67U | ≤ 0.5 |
| U2C U16A G63A | 0.705 |
| U2G C46G C49U | 0.669 |
| U2C U13C A14G C22G U26A | ≤ 0.5 |
| U2G C5A C55G A65C | ≤ 0.5 |
| U2G C55U C61G A65G G68A | ≤ 0.5 |
| U2G C11G A20U C22U C34U C49A G52A | ≤ 0.5 |
| U2G A15C U47G A69C | ≤ 0.5 |
| U2G C31U A70U | 0.772 |
| U2C U28C C34U U64A A65U | 0.735 |
| U2G C11U A45C U53G A65G | ≤ 0.5 |
| U2G C34G A43C | 0.552 |
| U2G A15C C49U | 0.563 |
| U2G C31G C33G A40U G52A C60G C62U | 0.515 |
| U2C U64C G68A | 0.578 |
| U2C U54C C62U | 0.571 |
| U2G C22A A36G G52A C66A A69U | ≤ 0.5 |

| Variant | yeast fitness |
| --- | --- |
| U2C U19C A57C | 0.642 |
| U2G A21G A65G | 0.663 |
| U2G C49G G50C | 0.536 |
| U2G A45U C66U G67A | ≤ 0.5 |
| U2G C27U G68U | 0.589 |
| U2G C31G A57U | ≤ 0.5 |
| U2C U13A U54C C66U | ≤ 0.5 |
| U2G C30G G39C | 0.551 |
| U2C U32C A40C G48A | 0.551 |
| U2G A15U C62G | ≤ 0.5 |
| U2G C4U A65G | 0.729 |
| U2C U19C A37G | ≤ 0.5 |
| U2G C11G A20G C24U U26C C31G | ≤ 0.5 |
| U2G C4A C22U U28G A42U U64C | ≤ 0.5 |
| U2C U8C A42C | 0.676 |
| U2G A40G | 0.803 |
| U2G A40U | 0.813 |
| U2G A40C | 0.698 |
| U2G C33U A36U A43C A69C | 0.767 |
| U2G C5A U19A | 0.552 |
| U2G A21G U47C A69C | ≤ 0.5 |
| U2G C24G C29G C31A | ≤ 0.5 |
| U2C U35G A40C C62G C66G | ≤ 0.5 |
| U2G A42U U64C | ≤ 0.5 |

| Variant | yeast fitness |
| --- | --- |
| U2G A42U U64G | ≤ 0.5 |
| U2G A14C C27U U35A A57G C66U | ≤ 0.5 |
| U2C U35A C55A | ≤ 0.5 |
| U2G C33G G39C A65C | ≤ 0.5 |
| U2G C33A | 0.632 |
| U2C U53G | 0.598 |
| U2C U28A U54C | 0.543 |
| U2C U32C U35A G56A | ≤ 0.5 |
| U2G C27U G41A A42U C46G | ≤ 0.5 |
| U2G C11U A15U U47A | 0.578 |
| U2G C27G C33U G56A | ≤ 0.5 |
| U2G C34G C49G C61U A69G | ≤ 0.5 |
| U2G C27U A40G G48A | 0.576 |
| U2G C24U C55G A70U | ≤ 0.5 |
| U2G A42C U47A | 0.573 |
| U2G C22U A40U | ≤ 0.5 |
| U2C U8C G23C C31G C33U A42G G52C G58C | ≤ 0.5 |
| U2G C27U A37C G52A G67A | ≤ 0.5 |
| U2G C62G A70U | 0.822 |
| U2C U8G U32G U35A C55U G58A | ≤ 0.5 |
| U2G C55U | 0.667 |
| U2G C4U U7G C11G A15C G18A C55U | 0.75 |
| U2G C29G C31A G67A | ≤ 0.5 |
| U2C U26G G38C | ≤ 0.5 |

| Variant | yeast fitness |
| --- | --- |
| U2G C34U A57G | ≤ 0.5 |
| U2G C34U A57C | ≤ 0.5 |
| U2G A21C C46G C49G | ≤ 0.5 |
| U2G C4U C22U C27U A37C | ≤ 0.5 |
| U2G C46A | 0.808 |
| U2G A45C G48A | 0.622 |
| U2G C27G C66U | ≤ 0.5 |
| U2C U26A | 0.918 |
| U2G C11U C27G G52C | ≤ 0.5 |
| U2C U13A C27G C33A G48A G51C | ≤ 0.5 |
| U2G A14U A20G C33G G67U A69C | ≤ 0.5 |
| U2C U16A A42G | 0.649 |
| U2G C30U A40C G63C U64C | ≤ 0.5 |
| U2G C4U | 0.971 |
| U2C U16C A36G | ≤ 0.5 |
| U2G A14U A20G C33G A70C | ≤ 0.5 |
| U2G A40C G68C | 0.54 |
| U2G C22G U28A C31G C55A G68C | ≤ 0.5 |
| U2G C33U A42C | 0.681 |
| U2C U13C C27A G58C G63C | ≤ 0.5 |
| U2G C22U C24G C66U A70G | ≤ 0.5 |
| U2G A36U G58A | ≤ 0.5 |
| U2G A69C A70G | 0.57 |
